Measured values taken from paper PMC11352836 (Science Advances, 2024).
Peptide text beside a SMILES is read from it. * marks the point of attachment. Cbz = O=C(OCc1ccccc1)*

Legend:
ENL [1] = target: T1, ENL (Homo sapiens, UniProt Q03111); assay type: cell-based; settings: MV4;11 cells pretreated 1 hour, then 100 nM MS41 for 2 hours
T1 sequence (Q03111 1-559): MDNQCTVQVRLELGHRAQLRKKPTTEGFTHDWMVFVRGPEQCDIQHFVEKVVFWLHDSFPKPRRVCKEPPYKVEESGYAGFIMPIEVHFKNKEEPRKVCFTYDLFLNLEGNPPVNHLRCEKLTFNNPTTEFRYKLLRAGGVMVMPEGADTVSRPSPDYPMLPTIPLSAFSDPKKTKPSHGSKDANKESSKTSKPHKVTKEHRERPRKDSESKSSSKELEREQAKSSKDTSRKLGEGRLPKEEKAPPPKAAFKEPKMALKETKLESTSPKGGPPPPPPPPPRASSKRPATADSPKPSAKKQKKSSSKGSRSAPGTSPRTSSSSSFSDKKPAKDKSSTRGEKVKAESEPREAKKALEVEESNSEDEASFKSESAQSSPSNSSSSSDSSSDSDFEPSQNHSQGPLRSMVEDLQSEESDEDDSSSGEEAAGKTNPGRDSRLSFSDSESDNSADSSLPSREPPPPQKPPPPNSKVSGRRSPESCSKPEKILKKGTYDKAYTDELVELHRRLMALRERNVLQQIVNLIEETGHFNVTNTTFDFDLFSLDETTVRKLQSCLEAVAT
Outline: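 MV4;11 cells were pretreated 1 h with graded concentrations of a YEATS-domain ligand, a VHL ligand, proteasome inhibitor MG132, or neddylation inhibitor MLN4924, then given 100 nM test compound for 2 h. Separately, control-sgRNA or VHL-sgRNA MV4;11 cells got graded test compound for 24 h. ENL and VHL were read by immunoblot.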

ENL [2] = target: T1, ENL; assay: Endogenous ENL degradation by immunoblotting in human leukemia cell lines; assay type: cell-based; settings: MV4;11 cells; 1 nM to 10 μM, 6 and 24 hours
Outline: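 MV4;11 and Jurkat cells were treated with DMSO or graded test-compound concentrations for 6 or 24 h. Cells were lysed in Tris/250 mM NaCl/0.5% Triton X-100/glycerol buffer with DTT and protease inhibitors. Bradford-equalised lysates were immunoblotted for ENL, with β-actin as loading control.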

ENL YEATS domain = target: T2, ENL YEATS domain (Homo sapiens, UniProt Q03111); assay: AlphaScreen assay, ENL YEATS-H3K9ac interaction; assay type: binding
T2 sequence (Q03111 1-145): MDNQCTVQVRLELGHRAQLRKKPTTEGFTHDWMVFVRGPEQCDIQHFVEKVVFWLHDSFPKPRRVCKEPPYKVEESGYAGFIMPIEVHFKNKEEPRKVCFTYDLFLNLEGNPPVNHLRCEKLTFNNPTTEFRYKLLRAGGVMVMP

MV4;11 cells [3] = assay: MS-based global quantitative; assay type: cell-based, human; settings: MV4;11, 100 nM, 2 or 6 hours; cutoff P value <0.05 and fold change >1.5
Outline: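 MV4;11 cells (10^6 per sample, three biological replicates) were exposed to 100 nM test compound or DMSO for 2 or 6 h. Pellets were solubilised in 8 M urea/50 mM Tris pH 8.0, reduced with 5 mM DTT and alkylated with 15 mM iodoacetamide. After fourfold dilution, samples were digested with trypsin (1:100, overnight, RT), desalted on C18 and analysed by nanoLC-MS. Proteins with ≥2 razor+unique peptides were compared by two-sample t test.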

MV4;11 cells [4] = assay: Cell viability assay; assay type: cell-based, human; settings: MV4;11, 6 days
RS4;11 cells = assay: Cell viability assay; assay type: cell-based, human; settings: RS4;11, 6 days
SEMK2 cells = assay: Cell viability assay; assay type: cell-based, human; settings: SEMK2, 6 days
KASUMI1 cells = assay: Colony formation assay; assay type: cell-based, human; settings: KASUMI1, 100 nM, 10 days
MV4;11 cells [5] = assay: Cell cycle and apoptosis assay; assay type: cell-based, human; settings: MV4;11, 100 nM
Outline: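 Cells were harvested at set time points. For cell cycle, cells in HBSS/2% FBS were fixed with dropwise ice-cold 70% ethanol and stained with DAPI. For apoptosis, cells were PBS-washed at 1×10^6 cells/ml in binding buffer, stained with FITC-annexin V plus propidium iodide for 15 min at RT, and run on flow cytometry within 1 h.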

MV4;11 cells [6] = assay: RNA-seq analysis in MV4; assay type: cell-based, human; settings: MV4;11, 6 and 24 hours
MV4;11 cells [7] = assay: RT-qPCR of ENL target genes and ENL in MV4; assay type: cell-based, human; settings: MV4;11, 24 hours
HEK293 cells = assay: RT-qPCR of HOXA11 and HOXA13 in HEK293 cells expressing ENL mutants; assay type: cell-based, human; settings: HEK293 stable cells, 100 nM, 72 hours
Outline: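 HEK293 stable lines expressing ENL mutants were treated with DMSO, 100 nM test compound or 100 nM controls for 72 h. HOXA11 and HOXA13 mRNA was measured by RT-qPCR in three independent experiments, reported as mean ± SEM with Student's t test.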

ENL [8] = settings: cited from earlier work
IKZF1 = settings: cited from earlier work
[9] = test system: xenograft leukemia models; settings: cited from earlier work
[10] = cited from earlier work
MV4;11 cells [11] = assay: Drug synergy test, MS41 with doxorubicin; assay type: cell-based, human; settings: MV4;11, cotreatment, 6 days
Outline: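 MV4;11 cells were given DMSO, test compound, doxorubicin, or the combination at graded concentrations for 6 days. Viability was read by CellTiter-Glo luminescence.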

## CC(C)C[C@@H](C=O)NC(=O)[C@H](CC(C)C)NC(=O)[C@H](CC(C)C)NC(=O)OCc1ccccc1 [MG132] (Cbz-Leu-Leu-Leu-aldehyde)
ENL [1]
  effect of pretreatment on MS41-mediated ENL degradation: effectively blocked

## NS(=O)(=O)OC[C@@H]1C[C@@H](n2ccc3c(N[C@H]4CCc5ccccc54)ncnc32)C[C@@H]1O [MLN4924]
ENL [1]
  effect of pretreatment on MS41-mediated ENL degradation: effectively blocked

## Cc1ncsc1-c1ccc([C@H](C)NC(=O)[C@H]2C[C@H](O)CN2C(=O)[C@@H](NC(=O)CCCCCCCCCNC(=O)c2ccc3c(c2)[C@H](NC(=O)c2cc(-c4ccc(C(=O)N(C)C)c(O)c4)on2)CC3)C(C)(C)C)cc1 [MS41N]
ENL [2]
  endogenous ENL protein degradation (immunoblot): did not induce ENL degradation, even at 10 μM
ENL YEATS domain
  IC50: 117 nM
MV4;11 cells [3]
  proteome-wide selectivity (change in protein abundance): did not substantially alter the abundance of any proteins
MV4;11 cells [4]
  cell growth suppression: did not suppress cell growth
RS4;11 cells
  cell growth suppression: did not suppress cell growth
SEMK2 cells
  cell growth suppression: did not suppress cell growth
KASUMI1 cells
  clonogenic potential (colony formation): but not MS41N or PFI-6
MV4;11 cells [5]
  apoptosis: had no such effects
  cell cycle profile: had no such effects
MV4;11 cells [6]
  changes in gene expression (RNA-seq): did not induce substantial changes in gene expression
MV4;11 cells [7]
  mRNA levels of ENL (RT-qPCR): did not affect mRNA levels of ENL
HEK293 cells
  HOXA11 and HOXA13 gene expression induced by ENL mutants: had no or only minor effects on HOXA11 and HOXA13 gene expression

## O=C(COc1cccc2c1C(=O)N(C1CCC(=O)NC1=O)C2=O)NCCOCCOCCNS(=O)(=O)Nc1cccc(-c2cn3cc(C(=O)NC4CCC4)ccc3n2)c1 (centres unmarked) [SR-1114]
ENL [8]
  ENL depletion: able to induce ENL depletion
IKZF1
  IKZF1 degradation (off-target): concurrent degradation of IKZF1

## C[C@H]1CCCN1Cc1cc2cnc(NC(=O)c3ccc4c(cnn4C)c3)cc2[nH]1 [TDI-11055]
[9]
  in vivo efficacy: in vivo efficacy in xenograft leukemia models

## Cc1ncsc1-c1ccc(CNC(=O)[C@@H]2C[C@@H](O)CN2C(=O)[C@@H](NC(=O)C2(C#N)CC2)C(C)(C)C)cc1 [VH298]
ENL [1]
  effect of pretreatment on MS41-mediated ENL degradation: hindered MS41-mediated ENL degradation

## Cc1ncsc1-c1ccc(CNC(=O)[C@@H]2C[C@@H](O)CN2C(=O)[C@@H](NC(=O)CCOCCNC(=O)c2ccc3c(c2)[C@H](NC(=O)c2cc(-c4ccc(C(=O)N(C)C)c(O)c4)on2)CC3)C(C)(C)C)cc1 [compound 1]
[10]
  antitumor activity: exhibiting antitumor activity

## COc1cccc2c1C(=O)c1c(O)c3c(c(O)c1C2=O)C[C@@](O)(C(=O)CO)C[C@@H]3O[C@H]1C[C@H](N)[C@H](O)[C@H](C)O1 [doxorubicin]
MV4;11 cells [11]
  interaction of MS41 and doxorubicin (Bliss independence model): strong synergistic effect
